Bioassay records as filed in PubChem.
Jurkat viability = cytotoxic compounds reducing Jurkat cell viability; Jurkat E6.1 viability, ATP luminescence, 48 h; inhibition, % at 4 µM; 56,000 compounds, 1.2% hits;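 active = inhibition above the mean inhibition of all tested compounds plus 3 SD, cut at about 28% in these data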
SKBR3 24h inh = SK-BR-3 proliferation inhibitors. SK-BR-3 viability, CellTiter-Glo ATP luminescence, 24 h; active compounds read low. viability, % at 10 µM. 41,000 compounds, 0.47% hits. AID 847;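 active = viability at or below the median of all test compounds minus 3 SD, in both replicates if run twice, cut at about 45% in these data; inconclusive = duplicate replicates that disagree with each other; inactive = viability above that cutoff in every replicate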;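 note: 100% = median untreated cell wells and 0% = median positive control drug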
Her2 expr inh = inhibitors of human Her2 kinase expression | HER2 level % of control, % at 10 µM | P04626 | SKBR-3 HER2 protein level, AlphaScreen, 18-24 h; active compounds read low | AID 645 | 65,000 compounds, 0.69% hits;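 active = HER2 level under 5% of the carrier-only control; inconclusive = no clear call, values can overlap the other calls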;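 note: 100% = DMSO carrier and 0% = 500 nM PU-H71 HSP90 inhibitor; lower value means stronger loss of Her2 protein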
HEK293 NFkB inh = inhibitors of the PMA/ionomycin-induced NF-kB reporter in HEK293 cells. AID 465. inhibition, % at 3 µM. 62,000 compounds, 0.21% hits. HEK-293 NF-kB luciferase reporter, luminescence;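 active = inhibition above the mean of all tested compounds plus 3 SD, cut at about 40% in these data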;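 note: 0% = stimulated DMSO wells and 100% = 10 µM reference inhibitor 5653914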
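Timing: 1 h pretreatment, 16 h stimulation, 37 °C; system: HEK-293 cells with stable firefly luciferase reporter driven by four HIV NF-kB elements; doses: 3 µM once, 0.30% DMSO; measured by: luciferase luminescence; control set: DMSO and 10 µM reference inhibitor; repeats: single test; reagent: PMA plus ionomycin mix as NF-kB-activating stimulus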
* marks the source's active call; other numbers are inactive results; u = inconclusive; x = no result given. Sampled rows, rich in hits. Any-hit rate of the full collection: about 2%.

SMILES	Jurkat viability	SKBR3 24h inh	Her2 expr inh	HEK293 NFkB inh
CCOC(=O)CS(=O)(=O)c1nc(-c2ccccc2)cc(C(F)(F)F)n1	54.8*	u	-27.2*	4.2
O=C(C1CCCN(S(=O)(=O)c2cccc3cccnc23)C1)N1CCN(c2ccccc2F)CC1 (stereo unspecified)	5.2	x	81.5	-0.7
Cn1nnnc1Sc1ncnc2scc(-c3ccccc3)c12	3.0	x	0.6*	17.6
c1ccc(-c2csc3ncn4nnnc4c23)cc1	-3.5	89.3	82.9	-0.3
CCOC(=O)Nc1ccc2c(c1)Nc1ccccc1S2	11.9	82.5	85.4	5.9
COc1cccc(-c2nc(C(N)=O)c3[nH]c(=O)n(-c4cccc(Cl)c4)c3n2)c1OC	-9.1	x	96.8	10.2
CC(=O)c1c(N2CCN(Cc3ccccc3)CC2)[nH]c(-c2ccccc2)nc1=S	38.1*	x	11.2	19.7
COC(=O)c1ccc(Oc2cc(C)nc(-n3nc(C)cc3C)n2)cc1	99.9*	98.6	68.9	36.7
CCOC(=O)Cn1nnnc1C(CC)N(Cc1cccs1)Cc1cc2ccc(OC)cc2[nH]c1=O (stereo unspecified)	1.6	101.2	-9.3*	16.0
Cn1nnnc1Sc1ncnc2scc(-c3ccc(F)cc3)c12	16.1	x	-10.9*	36.5
O=C(O)CP(=O)(c1ccccc1)c1ccccc1	-0.8	x	79.7	7.3
Cc1cc(C(=O)OCC(=O)NCc2ccco2)c(C)n1-c1ccc(F)cc1	75.2*	x	68.2	30.0
COc1cc(NC(=O)c2cccs2)c(OC)cc1NC(=O)c1ccco1	19.3	92.2	91.7	0.6
CCOC(=O)C1CCN(CC(=O)Nc2c(C(=O)OC)[nH]c3ccccc23)CC1	10.0	91.3	107.7	0.7
[O-][N+]1=C2CCC/C(=N\O)C2=NC12CCCCC2	-4.5	x	98.5	4.2
COc1ccc(-c2nc(C(N)=O)c3[nH]c(=O)n(-c4cccc(Cl)c4)c3n2)cc1OC	-4.9	x	-11.8*	2.7
CCc1ccc(NS(=O)(=O)c2cc(OC)ccc2OC)cc1	28.8*	90.5	78.9	6.8
CCN1c2ccccc2NC2N=C(OC)C(c3ccccc3)C21 (stereo unspecified)	2.4	36.3*	9.9	0.4
CN1CCN(Cc2cc(COCc3ccccc3)c3cccnc3c2O)CC1	35.5*	x	103.4	29.5
CC(C)Cc1[nH]c(=O)c(C#N)c2c1COC(C)(C)C2	x	72.4	57.4	x
CCCN1Cc2cccc(C(=O)Nc3ccc(N4CCN(CC)CC4)cc3)c2C1=O	-7.7	x	110.0	11.2
Oc1c(CN2CCCCC2)cc(Br)c2cccnc12	49.4*	39.5*	31.3	18.9
COCC(C)NC(=O)CCS(=O)(=O)c1nc(-c2ccc(OC)cc2)cc(C(F)(F)F)n1 (stereo unspecified)	6.2	u	-19.6*	-2.3
C[N+](C)(C)C/C=C1/COCO1	4.2	x	120.5	-1.5
COC(=O)c1ccc(Oc2nc(C)cc(Oc3ccccc3)n2)cc1	-13.6	85.5	74.2	8.9
SMILES	Jurkat viability	SKBR3 24h inh	Her2 expr inh	HEK293 NFkB inh
O=C(N1CCCCCC1)N1CCN(S(=O)(=O)N2CCCCC2)CC1	-1.8	76.7	97.7	13.9
CCOC(=O)CS(=O)(=O)c1nc(-c2ccc(F)cc2)cc(C(F)(F)F)n1	34.2*	25.8*	-17.6*	14.0
Cc1ccc(C)n1-c1ccc(N2CCOCC2)nc1	-4.0	98.0	-18.8*	9.0
O=C(NCc1ccc2c(c1)OCO2)C1CCCN1C(=O)Nc1cccc(Cl)c1 (stereo unspecified)	-0.9	33.7*	102.0	8.9
CCOC(=O)CS(=O)(=O)c1ccc2ccccc2c1	x	104.9	86.9	6.7
CCOc1ccc(-c2[nH]ncc2Oc2ccccc2OCC)c(O)c1	0.8	90.4	-17.6*	-0.8
CCOc1ccc(-c2[nH]ncc2-c2ccc(OC)c(OC)c2)c(O)c1	91.5*	93.3	46.0	33.0
O=c1[nH]cnc2scc(-c3ccc(F)cc3)c12	8.0	88.4	146.2	10.8
COc1cc(NC(=O)c2ccco2)c(OC)cc1NC(=O)CSc1nnc(-c2cccs2)n1C	-0.1	42.1*	59.7	7.7
CCOC(=O)c1ccc(Oc2cc(C)nc(SC)n2)cc1	75.1*	x	45.6	16.7
CCOC(=O)C1(Nc2nccs2)Sc2ccccc2NC1=O (stereo unspecified)	82.6*	x	85.5	25.8
O=C(CSc1nnc2ccccn12)Nc1ccccc1C(=O)NC1CC1	5.0	x	102.0	18.3
COc1ccc(C)c(S(=O)(=O)Nc2ccc(OCC(=O)O)cc2)c1	-3.9	x	82.8	4.4
COc1ccc(NS(=O)(=O)c2cc(C)ccc2C)cc1	73.5*	x	123.3	22.8
[O-][N+]1=c2ccc(Nc3ccccc3)cc2=NC12CCCCC2	9.3	46.1	-16.9*	22.7
O=C(COC(=O)c1ccco1)NCc1ccco1	9.6	70.3	92.9	11.8
CCOC(=O)C1CCN(CC(=O)Nc2c(C(=O)OC)[nH]c3ccc(Cl)cc23)CC1	44.1*	95.1	81.0	16.1
O=C(CSc1nnc(-c2ccccc2)n1Cc1ccccc1)N1CCOCC1	4.0	x	114.2	9.3
COc1ccc(NC(=O)CCS(=O)(=O)c2ccc(OC)cc2)cc1	x	115.0	182.5	5.4
CCOC(=O)CCS(=O)(=O)c1nc(-c2ccccc2)cc(C(F)(F)F)n1	67.8*	61.0	-8.7*	10.1
COC(=O)c1[nH]c2ccc(Br)cc2c1NC(=O)CN1CCN(C2CCCCC2)CC1	3.3	86.9	-21.2*	7.3
COc1cc(OC)c(C2N(c3ccc(Cl)cc3)C(=O)C3CCCN32)cc1OC (stereo unspecified)	1.8	x	85.9	16.0
COc1ccc(Nc2ccc3c(c2)=NC2(CCCCC2)[N+]=3[O-])cc1	x	3.2*	-55.7*	x
CC(C)(C)c1cc(C(c2cccnc2)N2CCN(CCO)CC2)cc(C(C)(C)C)c1O (stereo unspecified)	-2.4	x	-15.2*	3.3
CCC(c1nnnn1C1CCCCC1)N(Cc1ccco1)Cc1cc2ccc(OC)cc2[nH]c1=O (stereo unspecified)	-3.0	96.0	23.9	12.4
SMILES	Jurkat viability	SKBR3 24h inh	Her2 expr inh	HEK293 NFkB inh
N#CC1=C(N)Oc2cc(N)ccc2C1C1CCCCC1 (stereo unspecified)	84.0*	90.8	59.8	19.1
C=CCn1c(COc2ccc(CC)cc2)nnc1SC/C(O)=C(\C#N)c1nc2ccccc2[nH]1	x	29.2*	69.8	6.5
COc1ccc(OC)c(S(=O)(=O)Nc2ccc(CC(=O)O)cc2)c1	-1.1	89.1	91.0	-10.9
COc1ccc(NS(=O)(=O)c2cc(OC)ccc2NC(=O)c2cc(C)oc2C)cc1	94.0*	x	65.4	38.5
CCOC(=O)c1ccc(Oc2nc(SC)nc(N(C)C)n2)cc1	3.8	x	101.3	12.7
COc1nc(-c2ccccc2)cc(C(F)(F)F)n1	5.0	91.5	91.9	17.4
Oc1ccccc1-c1nnc(SCCN2CCOCC2)n1Cc1ccccc1	77.8*	80.8	51.2	28.3
CCN(CC)c1ccc2cc(NC(=O)CCC(=O)O)c(=O)oc2c1	-6.9	42.8*	90.8	53.1*
COc1ccc(OC)c(NC2=NC3(CCCC3)N=C(N)N2)c1	-0.3	88.8	71.9	-5.6
CCc1ccc(CNc2ccc(O)cc2)cc1	38.3*	99.2	87.9	-0.5
